Bioassay records from PubChem.
The full list was thinned out, with hits kept by preference.
Fibroblast inh: antiproliferative effect on LL 47 fibroblasts – human, LL 47 cells, CellTiter-Glo luminescence, primary screen; LL 47 human lung fibroblast viability, ATP luminescence; stronger effect = lower value; viability, % at 10 µM; actives 1.1% (n = 85,000);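 active = viability at or below 50% in the single dose screen; inactive = viability above 50%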;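 note: compound exposure lasted 72 h before the ATP readout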
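Test system: LL 47 human lung fibroblasts / Quantity: 1,150 cells in each well / Medium: IMEM growth medium with 15% fetal bovine serum / Incubation: 72 h compound exposure at 37 °C after overnight plating / Detection: CellTiter-Glo luminescence measuring cellular ATP / Read-out: % viability versus median cells-only luminescence / Benchmarks: cell-only wells, no compound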
HCT116 bCat-KO: primary screen for growth suppressors in beta-catenin knockout HCT116 cells (colon tumor, human); HCT116 beta-catenin knockout viability, CellTiter-Glo, 60 h; stronger effect = lower value; viability, % at 10 µM; actives 1.5% (n = 140,000); AID 818, 2007;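 active = viability at or under a set limit, the compound median less 4 SD, cut at about 6% in these data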
PTEN del growth: growth suppression of PTEN-null HCT116, primary screen, cell-based, CellTiter-Glo; HCT116 PTEN-null viability, 60 h; stronger effect = lower value; viability, % at 10 µM; actives 1.2% (n = 140,000);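 active = viability at or below a set limit, 4 SD under the median of all tested compounds, cut at about 3.7% in these data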;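 note: PTEN knockout HCT116 line with beta catenin targeted HCT116 as companion control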
H69AR growth 86K: proliferation blockers of H69AR lung cancer cells, primary screen, cell-based, human, 86K library; H69AR lung tumor viability, ATP luminescence, 72 h; stronger effect = lower value; viability, % at 10 µM; actives 6% (n = 85,000); AID 598, 2007;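 active = viability at or below 40%; inactive = viability above 40%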;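 note: multidrug resistant small cell line overexpressing MRP-1 efflux transporter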
HUVEC inhibit: inhibitors of HUVEC proliferation, primary screen, cell-based, 384-well | CellTiter-Glo luminescence, 72 h; stronger effect = lower value | actives 1.1% (n = 86,000) | viability, % at 10 µM (by protocol);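 active = viability at or below 30%; inactive = viability above 30%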
Each line names hits and unclear results; the compound was inactive in the other large screens.

O=C(NC1CCN(C(=S)NCc2ccco2)CC1)NC12CC3CC(CC(C3)C1)C2	none (no result: Fibroblast inh, H69AR growth 86K, HUVEC inhibit)
C=CCNCCCOc1ccc(Cl)cc1Br	none (no result: Fibroblast inh, H69AR growth 86K, HUVEC inhibit)
Cc1cc(Cl)ccc1NC(=S)N1CCN(C(=O)C2CCCO2)CC1 (centres undefined)	none (no result: Fibroblast inh, H69AR growth 86K, HUVEC inhibit)
CC(=O)Nc1c(C(=O)N2CCN(c3ccccn3)CC2)cnn1-c1ccc(C)cc1	none (no result: Fibroblast inh, H69AR growth 86K, HUVEC inhibit)
COc1ccc2cc(CN(C(=O)Nc3ccccc3OC)C3CCCC3)c(=O)[nH]c2c1	H69AR growth 86K 24.7
CCn1c(C)nc2cc(-c3nc4n(n3)Cc3ccccc3-4)ccc21	Fibroblast inh 24, H69AR growth 86K 16, HUVEC inhibit 26
COC(=O)c1ccc2c(c1)C(C)(C)C(/C=C/c1ccc(O)cc1)=[N+]2C	HCT116 bCat-KO 1.9, PTEN del growth 1.7 (no result: Fibroblast inh, H69AR growth 86K, HUVEC inhibit)
Cc1nn(CC(O)CN2c3ccccc3Sc3ccccc32)c(C)c1Br (centres undefined)	H69AR growth 86K 27
CN(C)CC/C=C1/c2ccccc2Sc2c(O)cc(Cl)cc21	H69AR growth 86K 6.3
CCN(Cc1nc2ccccc2c(=O)[nH]1)Cc1nc2cc(OC)c(OC)cc2c(=O)[nH]1	H69AR growth 86K 15
C1CNCCNCCNCCN1	none (no result: HCT116 bCat-KO, PTEN del growth)
O=C(Oc1cccc(NC(=O)c2ccccc2Cl)c1)c1ccc([N+](=O)[O-])cc1	none (no result: Fibroblast inh, H69AR growth 86K, HUVEC inhibit)
c1ccc(-c2nc(N3CCN(c4ccccc4)CC3)nc(-n3ccnc3)n2)cc1	none
N#Cc1ccc(OCC(=O)OCC(=O)NCCC2=CCCCC2)cc1	none (no result: Fibroblast inh, H69AR growth 86K, HUVEC inhibit)
COC(=O)C1=C(Cn2cnc3ccccc32)NC(=O)NC1c1cc(C)ccc1C (centres undefined)	none
N#CC1=C(N)Oc2cc(O)ccc2C1c1cccs1 (centres undefined)	none
Clc1ccc2nc(N3CCNCC3)nc(-c3ccccc3)c2c1	Fibroblast inh 2.4, HCT116 bCat-KO 1.2, PTEN del growth 1.3, H69AR growth 86K 0.8, HUVEC inhibit 4.3
Cc1cc(NC(=O)CC(CN(C)S(=O)(=O)c2ccccc2)c2ccccc2)no1 (centres undefined)	none
COC(=O)c1ccc(OCC(=O)c2ccccc2OC)cc1	none
Cc1ccc(C2NC(=O)c3ccccc3N2)s1 (centres undefined)	H69AR growth 86K 32
COc1ccc([N+](=O)[O-])cc1C1NN=C(c2ccccc2O)S1 (centres undefined)	H69AR growth 86K 27
O=C(Cc1ccc(-n2c(=S)[nH]c3ccccc3c2=O)cc1)N1CCN(c2ccccc2)CC1	none
CCOC(=O)C(NC(=O)NCc1ccc(OC)cc1)(OCC)C(F)(F)F (centres undefined)	none (no result: Fibroblast inh, H69AR growth 86K, HUVEC inhibit)
COc1cc(C2Nc3ccc4ncccc4c3C3=C2C(=O)CCC3)cc(OC)c1O (centres undefined)	H69AR growth 86K 27
CN(Cc1ccccc1)c1nc(N)c([N+](=O)[O-])c(Nc2cccc(F)c2)n1	none
CCOC(=O)Cc1c(C)nc2c(-c3cccc(Br)c3)c[nH]n2c1=O	H69AR growth 86K 28.3, HUVEC inhibit 4.7
Cc1ccc2nc(NC3=NCN(Cc4ccc5c(c4)OCO5)CN3)nc(C)c2c1	Fibroblast inh 41.9, H69AR growth 86K 27.9 (no result: HCT116 bCat-KO, PTEN del growth)
CCOc1ccc(S(=O)(=O)NC(C)(C)C)cc1-c1nc2c(C(C)(C)C)nn(C)c2c(=O)[nH]1	none
Cc1nnc(SC(=O)N2c3ccccc3Sc3ccccc32)s1	none (no result: Fibroblast inh, H69AR growth 86K, HUVEC inhibit)
CCOC(=O)c1c(CN2CCCCC2)n(C)c2cc(Br)c(OC)cc12	none
CCn1c(C)nc([N+](=O)[O-])c1Sc1ccc(F)cc1	none (no result: Fibroblast inh, H69AR growth 86K, HUVEC inhibit)
O=C(c1nnc(Cc2ccc(Cl)cc2)o1)N1CCc2ccccc2C1	HCT116 bCat-KO 1.1, PTEN del growth 0.6
CCn1nc(C(=O)NC2=NCCS2)c2ccccc2c1=O	HUVEC inhibit 2.7
C=CCC(CC=C)(NC(=O)c1ccccc1C(=O)O)c1ccccc1	none (no result: Fibroblast inh, H69AR growth 86K, HUVEC inhibit)
Cc1ccc(C(NC(=O)N2CCOCC2)C(Cl)Cl)cc1F (centres undefined)	none (no result: Fibroblast inh, H69AR growth 86K, HUVEC inhibit)
O=C(NCC1CCCO1)c1ccc(S(=O)(=O)N2CCC(c3nc4ccc(Cl)cc4[nH]3)CC2)cc1 (centres undefined)	H69AR growth 86K 36
Cc1cc(C)n(-c2nc3ccccc3c(=O)n2OCC(=O)N(C)C)n1	none
CCCc1ccc(-c2cc(NC(=O)CSc3n[nH]c(N)n3)n(-c3ccccc3)n2)cc1	H69AR growth 86K 17, HUVEC inhibit 17
CCCc1nc2c(C)cc(C)cc2c(N)c1CC	none (no result: Fibroblast inh, H69AR growth 86K, HUVEC inhibit)
Clc1ccc(C2=Nn3c(nnc3-c3n[nH]c4c3CCC4)SC2)cc1	H69AR growth 86K 15
CCc1ccc(C2CC(c3cccc(Cl)c3)n3nc(N)nc3N2)cc1 (centres undefined)	H69AR growth 86K 38
N#C/C(=C\c1ccc(OCc2ccccc2)cc1)C(=O)Nc1nc2c(s1)CCN(Cc1ccccc1)C2	Fibroblast inh 17.3, H69AR growth 86K 21.9, HUVEC inhibit 12.6
CC(C)(C)N1CC(c2nc3ccccc3n2Cc2ccccc2)CC1=O (centres undefined)	H69AR growth 86K 38.2
CC(C)(C)c1csc(NC(=O)c2ccc(Cl)s2)n1	none
CC1=CC2=NC(=O)/C(=C\c3cccn3CCOc3cc(C)ccc3C)C(=N)N2O1	none (no result: Fibroblast inh, H69AR growth 86K, HUVEC inhibit)
Cc1ccc(-c2noc(C3CCCN(S(=O)(=O)c4ccc5ccccc5c4)C3)n2)o1 (centres undefined)	none
CCC(CC)C(=O)NCCCCc1ccccc1	none (no result: Fibroblast inh, H69AR growth 86K, HUVEC inhibit)
OCCN1CCN(c2nc(-c3ccccc3)c3cc(Cl)ccc3n2)CC1	H69AR growth 86K 8.3
O=C(CS(=O)(=O)Cc1ccccc1)Nc1ccc(S(=O)(=O)N2CCOCC2)cc1	none (no result: Fibroblast inh, H69AR growth 86K, HUVEC inhibit)
Cc1cc(C)c2nc(NNC(=O)c3ccc(S(=O)(=O)N4CC(C)CC(C)C4)cc3)sc2c1 (centres undefined)	none (no result: Fibroblast inh, H69AR growth 86K, HUVEC inhibit)
COc1cc2c(N3CCOCC3)cc(O)c(CC(=O)Nc3ccccc3)c2cc1OC	Fibroblast inh 48.2
O=c1c(Cl)c(Nc2cccc(Cl)c2)cnn1-c1nc2ccccc2s1	none (no result: Fibroblast inh, H69AR growth 86K, HUVEC inhibit)
COc1ccc(C(=O)N/C(=C\c2ccc3c(c2)OCO3)C(=O)NCCc2nc3ccccc3[nH]2)cc1	none (no result: Fibroblast inh, H69AR growth 86K, HUVEC inhibit)
COc1ccc(/C=C/C(=O)c2ccc3c(c2)OCCO3)cc1[N+](=O)[O-]	none (no result: Fibroblast inh, H69AR growth 86K, HUVEC inhibit)
COc1ccc(CCNC(=O)Cn2nc([N+](=O)[O-])c(Br)c2C)cc1OC	none (no result: Fibroblast inh, H69AR growth 86K, HUVEC inhibit)
CCOC(=O)CS(=O)(=O)c1nc(-c2ccc(F)cc2)cc(C(F)(F)F)n1	Fibroblast inh 2.9, H69AR growth 86K 4.4, HUVEC inhibit 23.5
CCCCOc1cccc(C(=O)N(Cc2cccs2)C2CCS(=O)(=O)C2)c1 (centres undefined)	H69AR growth 86K 37
O=C(Nc1ccc(-c2nc3c(ccc4ccccc43)o2)cc1)c1ccco1	Fibroblast inh 40, H69AR growth 86K 19
C/C(N)=C(/C#N)C(=O)COC(=O)CC12CC3CC(CC(C3)C1)C2	none
CC(C)Nc1nc(NC(C)C)nc(N(C#N)CCOc2ccc(Cl)cc2Cl)n1	H69AR growth 86K 28
